Measurements from ChEMBL document CHEMBL1629633, “Prevalence of sulfonamide resistance genes in bacterial isolates from manured agricultural soils and pig slurry in the United Kingdom” (2009).
Values after ≈ are worked out from the molar mass of the structure shown.

How the values were obtained:
[1] = tested on: Arthrobacter arilaitensis; assay: Antimicrobial activity against Arthrobacter arilaitensis isolate C361 harboring sul1 to sul3 genes by agar dilution method; type: functional; settings: Glutamicibacter arilaitensis
Procedure, shortened: (§1)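 Agar dilution on Iso-Sensitest agar for MICs and resistance breakpoints. Each isolate's inoculum (100 μl) was adjusted to OD600 0.4. Isolates came from soil cores of a field given pig slurry, or from the pig slurry itself. They were picked from nonselective or antibiotic plates incubated aerobically at 28°C, purified by restreaking, checked for sul genes by PCR and identified by 16S rRNA sequencing.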

[2] = tested on: Lysinibacillus sphaericus; assay: Antimicrobial activity against Bacillus sphaericus isolate C237 harboring sul1 to sul3 genes by agar dilution method; type: functional; procedure, shortened: as §1
[3] = Antimicrobial activity against Psychrobacter ikaite isolate C410 harboring sul1 to sul3 genes by agar dilution method; type: functional
Procedure, shortened: (§2)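 Isolates were recovered from manured clay soil or pig slurry on Iso-Sensitest agar at 28°C. sul genes were detected by PCR, and identity was assigned by ~800 bp 16S rRNA sequencing. MICs and resistance breakpoints were found by agar dilution on Iso-Sensitest agar, with each inoculum (100 μl) adjusted to OD600 0.4.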

Shigella flexneri [4] = assay: Antimicrobial activity against Shigella flexneri isolate C506 harboring sul1 to sul3 genes by agar dilution method; type: functional; procedure, shortened: as §2
Pseudomonas lini = assay: Antimicrobial activity against Pseudomonas lini isolate C701 harboring sul1 to sul3 genes by agar dilution method; type: functional; procedure, shortened: as §1
Aerococcus viridans [5] = assay: Antimicrobial activity against Aerococcus viridans isolate PGS21 harboring sul1 to sul3 genes by agar dilution method; type: functional; procedure, shortened: as §1
[6] = Antimicrobial activity against Psychrobacter ikaite isolate C713 harboring sul1 to sul3 genes by agar dilution method; type: functional; procedure, shortened: as §2
Acinetobacter lwoffii [7] = assay: Antimicrobial activity against Acinetobacter lwoffii isolate C3 harboring sul1 to sul3 genes by agar dilution method; type: functional; procedure, shortened: as §1
[8] = Antimicrobial activity against Psychrobacter ikaite isolate C20 harboring sul1 to sul3 genes by agar dilution method; type: functional; procedure, shortened: as §2
Aerococcus viridans [9] = assay: Antimicrobial activity against Aerococcus viridans isolate PGS22 harboring sul1 to sul3 genes by agar dilution method; type: functional; procedure, shortened: as §1
[10] = Antimicrobial activity against Psychrobacter sp. DY9-2 isolate C711 harboring sul1 to sul3 genes by agar dilution method; type: functional; procedure, shortened: as §2
[11] = tested on: Acinetobacter calcoaceticus; assay: Antimicrobial activity against Acinetobacter calcoaceticus isolate C36 harboring sul1 to sul3 genes by agar dilution method; type: functional; procedure, shortened: as §1
Enterococcus hirae [12] = assay: Antimicrobial activity against Enterococcus hirae isolate PGS48 harboring sul1 to sul3 genes by agar dilution method; type: functional; procedure, shortened: as §1
Pseudomonas borealis [13] = assay: Antimicrobial activity against Pseudomonas borealis isolate C5 harboring sul1 to sul3 genes by agar dilution method; type: functional; procedure, shortened: as §1
[14] = Antimicrobial activity against Acinetobacter sp. N2 isolate C439 harboring sul1 to sul3 genes by agar dilution method; type: functional; procedure, shortened: as §1
Acinetobacter lwoffii [15] = assay: Antimicrobial activity against Acinetobacter lwoffii isolate PGS47 harboring sul1 to sul3 genes by agar dilution method; type: functional; procedure, shortened: as §1
Acinetobacter lwoffii [16] = assay: Antimicrobial activity against Acinetobacter lwoffii isolate C15 harboring sul1 to sul3 genes by agar dilution method; type: functional; procedure, shortened: as §1
[17] = Antimicrobial activity against Acinetobacter sp. An9 isolate PGS49 harboring sul1 to sul3 genes by agar dilution method; type: functional; procedure, shortened: as §1
Providencia stuartii [18] = assay: Antimicrobial activity against Providencia stuartii isolate C167 harboring sul1 to sul3 genes by agar dilution method; type: functional; procedure, shortened: as §1
Pseudomonas fluorescens [19] = assay: Antimicrobial activity against Pseudomonas fluorescens isolate C131 harboring sul1 to sul3 genes by agar dilution method; type: functional; procedure, shortened: as §1
[20] = tested on: Acinetobacter rhizosphaerae; assay: Antimicrobial activity against Acinetobacter rhizosphaerae isolate C44 harboring sul1 to sul3 genes by agar dilution method; type: functional; procedure, shortened: as §1
Bacillus psychrodurans [21] = assay: Antimicrobial activity against Bacillus psychrodurans isolate C328 harboring sul1 to sul3 genes by agar dilution method; type: functional; settings: Psychrobacillus psychrodurans; procedure, shortened: as §1
Acinetobacter lwoffii [22] = assay: Antimicrobial activity against Acinetobacter lwoffii isolate C37 harboring sul1 to sul3 genes by agar dilution method; type: functional; procedure, shortened: as §1
[23] = tested on: Stenotrophomonas maltophilia; assay: Antimicrobial activity against Stenotrophomonas maltophilia isolate C422 harboring sul1 to sul3 genes by agar dilution method; type: functional; procedure, shortened: as §2
[24] = tested on: Acinetobacter calcoaceticus; assay: Antimicrobial activity against Acinetobacter calcoaceticus isolate C35 harboring sul1 to sul3 genes by agar dilution method; type: functional; procedure, shortened: as §1
Acinetobacter lwoffii [25] = assay: Antimicrobial activity against Acinetobacter lwoffii isolate C141 harboring sul1 to sul3 genes by agar dilution method; type: functional; procedure, shortened: as §1
Pseudomonas putida [26] = assay: Antimicrobial activity against Pseudomonas putida isolate C231 harboring sul1 to sul3 genes by agar dilution method; type: functional; procedure, shortened: as §1
Enterococcus sulfureus [27] = assay: Antimicrobial activity against Enterococcus sulfureus isolate PGS61 harboring sul1 to sul3 genes by agar dilution method; type: functional; procedure, shortened: as §1
Acinetobacter lwoffii [28] = assay: Antimicrobial activity against Acinetobacter lwoffii isolate C2 harboring sul1 to sul3 genes by agar dilution method; type: functional; procedure, shortened: as §1
Acinetobacter baumannii [29] = assay: Antimicrobial activity against Acinetobacter baumannii isolate C442 harboring sul1 to sul3 genes by agar dilution method; type: functional; procedure, shortened: as §1
[30] = tested on: Psychrobacter frigidicola; assay: Antimicrobial activity against Psychrobacter frigidicola isolate C712 harboring sul1 to sul3 genes by agar dilution method; type: functional; procedure, shortened: as §1
[31] = tested on: Acinetobacter rhizosphaerae; assay: Antimicrobial activity against Acinetobacter rhizosphaerae isolate C44 harboring sul1 to sul3 genes assessed as antibiotic resistance breakpoint by agar dilution method; type: functional; procedure, shortened: as §1
[32] = Antimicrobial activity against Acinetobacter sp. N2 isolate C439 harboring sul1 to sul3 genes assessed as antibiotic resistance breakpoint by agar dilution method; type: functional; procedure, shortened: as §1
Enterococcus sulfureus [33] = assay: Antimicrobial activity against Enterococcus sulfureus isolate PGS61 harboring sul1 to sul3 genes assessed as antibiotic resistance breakpoint by agar dilution method; type: functional; procedure, shortened: as §1
Acinetobacter baumannii [34] = assay: Antimicrobial activity against Acinetobacter baumannii isolate C442 harboring sul1 to sul3 genes assessed as antibiotic resistance breakpoint by agar dilution method; type: functional; procedure, shortened: as §1
Aerococcus viridans [35] = assay: Antimicrobial activity against Aerococcus viridans isolate PGS22 harboring sul1 to sul3 genes assessed as antibiotic resistance breakpoint by agar dilution method; type: functional; procedure, shortened: as §1
Acinetobacter lwoffii [36] = assay: Antimicrobial activity against Acinetobacter lwoffii isolate C37 harboring sul1 to sul3 genes assessed as antibiotic resistance breakpoint by agar dilution method; type: functional; procedure, shortened: as §1
Aerococcus viridans [37] = assay: Antimicrobial activity against Aerococcus viridans isolate PGS21 harboring sul1 to sul3 genes assessed as antibiotic resistance breakpoint by agar dilution method; type: functional; procedure, shortened: as §1
[38] = tested on: Arthrobacter arilaitensis; assay: Antimicrobial activity against Arthrobacter arilaitensis isolate C361 harboring sul1 to sul3 genes assessed as antibiotic resistance breakpoint by agar dilution method; type: functional, Glutamicibacter arilaitensis; procedure, shortened: as §1
[39] = tested on: Acinetobacter calcoaceticus; assay: Antimicrobial activity against Acinetobacter calcoaceticus isolate C35 harboring sul1 to sul3 genes assessed as antibiotic resistance breakpoint by agar dilution method; type: functional; procedure, shortened: as §1
Pseudomonas fluorescens [40] = assay: Antimicrobial activity against Pseudomonas fluorescens isolate C131 harboring sul1 to sul3 genes assessed as antibiotic resistance breakpoint by agar dilution method; type: functional; procedure, shortened: as §1
Pseudomonas putida [41] = assay: Antimicrobial activity against Pseudomonas putida isolate C231 harboring sul1 to sul3 genes assessed as antibiotic resistance breakpoint by agar dilution method; type: functional; procedure, shortened: as §1
Shigella flexneri [42] = assay: Antimicrobial activity against Shigella flexneri isolate C506 harboring sul1 to sul3 genes assessed as antibiotic resistance breakpoint by agar dilution method; type: functional; procedure, shortened: as §2
Bacillus psychrodurans [43] = assay: Antimicrobial activity against Bacillus psychrodurans isolate C328 harboring sul1 to sul3 genes assessed as antibiotic resistance breakpoint by agar dilution method; type: functional, Psychrobacillus psychrodurans; procedure, shortened: as §1
Acinetobacter lwoffii [44] = assay: Antimicrobial activity against Acinetobacter lwoffii isolate C2 harboring sul1 to sul3 genes assessed as antibiotic resistance breakpoint by agar dilution method; type: functional; procedure, shortened: as §1
[45] = Antimicrobial activity against Psychrobacter sp. DY9-2 isolate C711 harboring sul1 to sul3 genes assessed as antibiotic resistance breakpoint by agar dilution method; type: functional; procedure, shortened: as §2
Acinetobacter lwoffii [46] = assay: Antimicrobial activity against Acinetobacter lwoffii isolate C141 harboring sul1 to sul3 genes assessed as antibiotic resistance breakpoint by agar dilution method; type: functional; procedure, shortened: as §1
Acinetobacter lwoffii [47] = assay: Antimicrobial activity against Acinetobacter lwoffii isolate C15 harboring sul1 to sul3 genes assessed as antibiotic resistance breakpoint by agar dilution method; type: functional; procedure, shortened: as §1
Enterococcus hirae [48] = assay: Antimicrobial activity against Enterococcus hirae isolate PGS48 harboring sul1 to sul3 genes assessed as antibiotic resistance breakpoint by agar dilution method; type: functional; procedure, shortened: as §1
[49] = Antimicrobial activity against Psychrobacter ikaite isolate C713 harboring sul1 to sul3 genes assessed as antibiotic resistance breakpoint by agar dilution method; type: functional; procedure, shortened: as §2
[50] = tested on: Psychrobacter frigidicola; assay: Antimicrobial activity against Psychrobacter frigidicola isolate C712 harboring sul1 to sul3 genes assessed as antibiotic resistance breakpoint by agar dilution method; type: functional; procedure, shortened: as §1
[51] = Antimicrobial activity against Psychrobacter ikaite isolate C410 harboring sul1 to sul3 genes assessed as antibiotic resistance breakpoint by agar dilution method; type: functional; procedure, shortened: as §2
Pseudomonas borealis [52] = assay: Antimicrobial activity against Pseudomonas borealis isolate C5 harboring sul1 to sul3 genes assessed as antibiotic resistance breakpoint by agar dilution method; type: functional; procedure, shortened: as §1
Providencia stuartii [53] = assay: Antimicrobial activity against Providencia stuartii isolate C167 harboring sul1 to sul3 genes assessed as antibiotic resistance breakpoint by agar dilution method; type: functional; procedure, shortened: as §1
[54] = Antimicrobial activity against Psychrobacter ikaite isolate C20 harboring sul1 to sul3 genes assessed as antibiotic resistance breakpoint by agar dilution method; type: functional; procedure, shortened: as §1
[55] = tested on: Acinetobacter calcoaceticus; assay: Antimicrobial activity against Acinetobacter calcoaceticus isolate C36 harboring sul1 to sul3 genes assessed as antibiotic resistance breakpoint by agar dilution method; type: functional; procedure, shortened: as §1

Nc1ccc(S(=O)(=O)Nc2ccc(Cl)nn2)cc1 [SULFACHLORPYRIDAZINE]
MIC [1]: 5 µg/mL (≈ 17.6 µM) | MIC [2]: 1 µg/mL (≈ 3.51 µM) | MIC [3]: 16 µg/mL (≈ 56.2 µM) | MIC (Shigella flexneri [4]): 8 µg/mL (≈ 28.1 µM) | MIC (Pseudomonas lini): 1 µg/mL (≈ 3.51 µM) | MIC (Aerococcus viridans [5]): 32 µg/mL (≈ 112 µM) | MIC [6]: 8 µg/mL (≈ 28.1 µM) | MIC (Acinetobacter lwoffii [7]): 1 µg/mL (≈ 3.51 µM) | MIC [8]: 5 µg/mL (≈ 17.6 µM) | MIC (Aerococcus viridans [9]): 8 µg/mL (≈ 28.1 µM) | MIC [10]: 8 µg/mL (≈ 28.1 µM) | MIC [11]: 8 µg/mL (≈ 28.1 µM) | MIC (Enterococcus hirae [12]): 4 µg/mL (≈ 14 µM) | MIC (Pseudomonas borealis [13]): 32 µg/mL (≈ 112 µM) | MIC [14]: 16 µg/mL (≈ 56.2 µM) | MIC (Acinetobacter lwoffii [15]): 16 µg/mL (≈ 56.2 µM) | MIC (Acinetobacter lwoffii [16]): 5 µg/mL (≈ 17.6 µM) | MIC [17]: 16 µg/mL (≈ 56.2 µM) | MIC (Providencia stuartii [18]): 6 µg/mL (≈ 21.1 µM) | MIC (Pseudomonas fluorescens [19]): 32 µg/mL (≈ 112 µM) | MIC [20]: 5 µg/mL (≈ 17.6 µM) | MIC (Bacillus psychrodurans [21]): 8 µg/mL (≈ 28.1 µM) | MIC (Acinetobacter lwoffii [22]): 8 µg/mL (≈ 28.1 µM) | MIC [23]: 1 µg/mL (≈ 3.51 µM) | MIC [24]: 8 µg/mL (≈ 28.1 µM) | MIC (Acinetobacter lwoffii [25]): 6 µg/mL (≈ 21.1 µM) | MIC (Pseudomonas putida [26]): 8 µg/mL (≈ 28.1 µM) | MIC (Enterococcus sulfureus [27]): 4 µg/mL (≈ 14 µM) | MIC (Acinetobacter lwoffii [28]): 5 µg/mL (≈ 17.6 µM) | MIC (Acinetobacter baumannii [29]): 8 µg/mL (≈ 28.1 µM) | MIC [30]: 8 µg/mL (≈ 28.1 µM)

CN(C)[C@@H]1C(O)=C(C(N)=O)C(=O)[C@@]2(O)C(O)=C3C(=O)c4c(O)cccc4[C@@](C)(O)[C@H]3C[C@@H]12 [TETRACYCLINE]
Activity [31]: 8 µg/mL | Activity [32]: 8 µg/mL | Activity (Enterococcus sulfureus [33]): 8 µg/mL | Activity (Acinetobacter baumannii [34]): 8 µg/mL | Activity (Aerococcus viridans [35]): 8 µg/mL | Activity (Acinetobacter lwoffii [36]): 8 µg/mL | Activity (Aerococcus viridans [37]): 8 µg/mL | Activity [38]: 8 µg/mL | Activity [39]: 8 µg/mL | Activity (Pseudomonas fluorescens [40]): 8 µg/mL | Activity (Pseudomonas putida [41]): 8 µg/mL | Activity (Shigella flexneri [42]): 8 µg/mL | Activity (Bacillus psychrodurans [43]): 8 µg/mL | Activity (Acinetobacter lwoffii [44]): 8 µg/mL | Activity [45]: 8 µg/mL | Activity (Acinetobacter lwoffii [46]): 8 µg/mL | Activity (Acinetobacter lwoffii [47]): 8 µg/mL | Activity (Enterococcus hirae [48]): 8 µg/mL | Activity [49]: 8 µg/mL | Activity [50]: 8 µg/mL | Activity [51]: 8 µg/mL | Activity (Pseudomonas borealis [52]): 8 µg/mL | Activity (Providencia stuartii [53]): 8 µg/mL | Activity [54]: 8 µg/mL | Activity [55]: 8 µg/mL
